{"data": "Published values of several laboratories", "target": "Casein kinase I isoform gamma-1 (CSNK1G1, Homo sapiens, UniProt Q9HCP0)", "note": "Each line is one published result; the experiments were not run side by side."}
{"Structure (SMILES)": "CN1CCN(C(=O)c2ccc(NC(=O)Nc3ccc(N(C)c4ccnc(Nc5ccc(CS(C)(=O)=O)cc5)n4)cc3)cc2)CC1", "test": "binding", "conditions": "1 µM", "endpoint": "remaining binding", "value": "100%"}
{"Structure (SMILES)": "CCCCC(=O)Nc1ccc(-c2ccc3ncn(CCC)c(=O)c3c2)cn1", "test": "binding, competition with immobilised ligand", "conditions": "0.5 µM", "endpoint": "remaining binding", "value": "100%"}
{"Structure (SMILES)": "CC(C)S(=O)(=O)c1ccc2nccc(Nc3ccc4sc(C5CCCC5)nc4c3)c2c1", "test": "enzyme activity, inhibitor", "conditions": "1 µM", "endpoint": "activity vs control", "value": "96%"}
{"Structure (SMILES)": "C#Cc1cc(-c2cc(Nc3nc(N[C@@H](C)c4ccc(F)cn4)ncc3Cl)n[nH]2)ccc1C=O", "test": "enzyme activity, inhibitor", "conditions": "0.2 µM", "endpoint": "inhibition", "value": "4.78%"}
{"Structure (SMILES)": "C=CC(=O)N1CCC[C@@H](n2nc(-c3ccc(Oc4ccccc4)cc3)c3c(N)ncnc32)C1", "test": "enzyme activity, inhibitor", "conditions": "1 µM", "endpoint": "inhibition", "value": "7%"}
{"Structure (SMILES)": "C1=C/COCc2cc(ccc2OCCN2CCCC2)Nc2nccc(n2)-c2cccc(c2)COC/1", "test": "cell-free assay", "conditions": "0.1 µM", "endpoint": "remaining signal", "value": "72%"}
{"Structure (SMILES)": "Cc1cc(O)c(-c2ccc([C@@H](C)CN(C)C)cc2)c2c1[nH]c(=O)c1sccc12", "test": "enzyme activity, inhibitor", "conditions": "0.1 µM", "endpoint": "inhibition", "value": "-2.19%"}
{"Structure (SMILES)": "CO[C@@H]1[C@H](N(C)C(=O)c2ccccc2)C[C@H]2O[C@]1(C)n1c3ccccc3c3c4c(c5c6ccccc6n2c5c31)C(=O)NC4", "test": "enzyme activity, inhibitor", "conditions": "1 µM", "endpoint": "inhibition", "value": "0%"}
{"Structure (SMILES)": "C[C@H]1CC[C@H](n2c3cnccc3c3cnc(Nc4ccc5c(n4)CCN(C(=O)CO)C5)nc32)CC1", "test": "cell-free assay", "conditions": "1 µM", "endpoint": "remaining signal", "value": "100%"}
